Experiments:
[1] = Selectivity index, ratio of IC50 for human THP1 cells to IC50 for axenic amastigote stage of Leishmania infantum; format: toxicity, cell-based, THP-1; conditions: read-out: Ratio IC50
Summary of the method: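 SI computed as THP-1 IC50 (24 h PI-exclusion flow cytometry) divided by IC50 against L. infantum amastigotes.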

THP-1 = experiment: Cytotoxicity against human THP1 cells after 24 hrs by propidium iodide staining-based flow cytometric analysis; format: cell-based; conditions: THP-1, 24 h
Summary of the method: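 THP-1 cells grown in RPMI-1640 with 10% heat-inactivated FCS, 1 mM HEPES, 2 mM glutamine, 1 mM pyruvate, pH 7.2, 37 °C, 5% CO2; treated in log phase at 4 × 10⁵ cells/mL for 24 h at 37 °C, 5% CO2. Viability by flow cytometry with propidium iodide exclusion; IC50 reported.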

Leishmania infantum [2] = experiment: Leishmanicidal activity against axenic amastigote stage of Leishmania infantum after 24 hrs by propidium iodide staining-based flow cytometric analysis; format: functional, organism-based
Summary of the method: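 Axenic amastigotes maintained at pH 5.4, 37 °C in medium with citric acid, sodium bicarbonate, MES, hemin and gentamicin; miltefosine and edelfosine as standards; at least three independent experiments; IC50 values.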

Leishmania infantum [3] = experiment: Leishmanicidal activity against amastigote stage of Leishmania infantum expressing GFP infected in human THP1 cells after 48 hrs by flow cytometric analysis; format: functional, organism-based; conditions: THP-1, 48 h
Summary of the method: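 THP-1 cells seeded at 120.000 cells/mL, differentiated to macrophages for 24 h with 10 ng/mL PMA in RPMI-1640, then infected with 1.2 × 10⁶ eGFP-expressing amastigotes per well; free parasites removed after 4 h. After 48 h drug treatment, cells washed with PBS, detached with TrypLE, and infection rate read by flow cytometry.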

## O=S(=O)(Nc1ccc([Se][Se]c2ccc(NS(=O)(=O)c3ccccc3)cc2)cc1)c1ccccc1
[1]
  selectivity ratio: 7.3
THP-1
  IC50: 11.9 µM
Leishmania infantum [2]
  IC50: 1.64 µM

## Cc1ccc(S(=O)(=O)Nc2ccc([Se][Se]c3ccc(NS(=O)(=O)c4ccc(C)cc4)cc3)cc2)cc1
Leishmania infantum [3]
  IC50: 4.1 µM
[1]
  selectivity ratio: > 18
THP-1
  IC50: > 25 µM
Leishmania infantum [2]
  IC50: 1.4 µM

## COc1ccc(S(=O)(=O)Nc2ccc([Se][Se]c3ccc(NS(=O)(=O)c4ccc(OC)cc4)cc3)cc2)cc1
[1]
  selectivity ratio: 14
THP-1
  IC50: 18.1 µM
Leishmania infantum [2]
  IC50: 1.3 µM

## N#Cc1ccc(S(=O)(=O)Nc2ccc([Se][Se]c3ccc(NS(=O)(=O)c4ccc(C#N)cc4)cc3)cc2)cc1
[1]
  selectivity ratio: 2
THP-1
  IC50: 3.6 µM
Leishmania infantum [2]
  IC50: 1.76 µM

## O=[N+]([O-])c1ccc(S(=O)(=O)Nc2ccc([Se][Se]c3ccc(NS(=O)(=O)c4ccc([N+](=O)[O-])cc4)cc3)cc2)cc1
[1]
  selectivity ratio: 4.6
THP-1
  IC50: 17.1 µM
Leishmania infantum [2]
  IC50: 3.74 µM

## O=S(=O)(Nc1ccc([Se][Se]c2ccc(NS(=O)(=O)c3ccc(C(F)(F)F)cc3)cc2)cc1)c1ccc(C(F)(F)F)cc1
[1]
  selectivity ratio: 9.5
THP-1
  IC50: 19.1 µM
Leishmania infantum [2]
  IC50: 2.01 µM

## O=S(=O)(Nc1ccc([Se][Se]c2ccc(NS(=O)(=O)c3ccc(F)cc3)cc2)cc1)c1ccc(F)cc1
Leishmania infantum [3]
  IC50: 2.8 µM
[1]
  selectivity ratio: > 17
THP-1
  IC50: > 25 µM
Leishmania infantum [2]
  IC50: 1.47 µM

## O=S(=O)(Nc1ccc([Se][Se]c2ccc(NS(=O)(=O)c3ccc(Cl)cc3)cc2)cc1)c1ccc(Cl)cc1
[1]
  selectivity ratio: > 7
THP-1
  IC50: > 25 µM
Leishmania infantum [2]
  IC50: 3.63 µM

## O=S(=O)(Nc1ccc([Se][Se]c2ccc(NS(=O)(=O)c3ccc(Br)cc3)cc2)cc1)c1ccc(Br)cc1
[1]
  selectivity ratio: 2
THP-1
  IC50: 5.2 µM
Leishmania infantum [2]
  IC50: 2.8 µM

## O=S(=O)(Nc1ccc([Se][Se]c2ccc(NS(=O)(=O)c3ccccc3F)cc2)cc1)c1ccccc1F
[1]
  selectivity ratio: 10.7
THP-1
  IC50: 17.8 µM
Leishmania infantum [2]
  IC50: 1.66 µM

## O=S(=O)(Nc1ccc([Se][Se]c2ccc(NS(=O)(=O)c3ccccc3Cl)cc2)cc1)c1ccccc1Cl
[1]
  selectivity ratio: 15
THP-1
  IC50: 17.4 µM
Leishmania infantum [2]
  IC50: 1.17 µM

## O=S(=O)(Nc1ccc([Se][Se]c2ccc(NS(=O)(=O)c3ccc(-c4ccccc4)cc3)cc2)cc1)c1ccc(-c2ccccc2)cc1
[1]
  selectivity ratio: > 2
THP-1
  IC50: > 25 µM
Leishmania infantum [2]
  IC50: 13.8 µM

## O=S(=O)(Nc1ccc([Se][Se]c2ccc(NS(=O)(=O)c3ccc4ccccc4c3)cc2)cc1)c1ccc2ccccc2c1
[1]
  selectivity ratio: > 4.4
THP-1
  IC50: > 25 µM
Leishmania infantum [2]
  IC50: 5.65 µM

## O=S(=O)(Nc1ccc([Se][Se]c2ccc(NS(=O)(=O)c3cccc4cccnc34)cc2)cc1)c1cccc2cccnc12
Leishmania infantum [3]
  IC50: 6.2 µM
[1]
  selectivity ratio: > 30
THP-1
  IC50: > 25 µM
Leishmania infantum [2]
  IC50: 0.83 µM

## O=S(=O)(Nc1ccc([Se][Se]c2ccc(NS(=O)(=O)c3cccs3)cc2)cc1)c1cccs1
[1]
  selectivity ratio: 5.6
THP-1
  IC50: 8.6 µM
Leishmania infantum [2]
  IC50: 1.54 µM

## Cn1ccnc1S(=O)(=O)Nc1ccc([Se][Se]c2ccc(NS(=O)(=O)c3nccn3C)cc2)cc1
[1]
  selectivity ratio: 4
THP-1
  IC50: 4.4 µM
Leishmania infantum [2]
  IC50: 1.05 µM

## CCCCCCCCCCCCCCCCCCOCC(COP(=O)([O-])OCC[N+](C)(C)C)OC (stereo not given) [EDELFOSINE]
Leishmania infantum [3]
  IC50: 3.1 µM
[1]
  selectivity ratio: 6
THP-1
  IC50: 4.9 µM

## CCCCCCCCCCCCCCCCOP(=O)([O-])OCC[N+](C)(C)C [MILTEFOSINE]
[1]
  selectivity ratio: 7
